Source: ChEMBL document CHEMBL4033663, “Design, combinatorial synthesis and biological evaluations of novel 3-amino-1'-((1-aryl-1H-1,2,3-triazol-5-yl)methyl)-2'-oxospiro[benzo[a] pyrano[2,3-c]phenazine-1,3'-indoline]-2-carbonitrile antitumor hybrid molecules” (Eur J Med Chem, 2017)
The source made the active and inactive calls. No cut-off for these calls is given here.

Key:
A549 [1] = assay: Induction of apoptosis in human A549 cells assessed as increase in Bax/Bcl-2 ratio after 24 hrs by Western blot analysis; assay type: functional, cell-based
Method in brief: (§1)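 A549 cells (3 × 10^5 per dish) were treated for 24 h and lysed in RIPA buffer; protein was measured by BCA. Lysates were run on 12% SDS-PAGE and blotted to nitrocellulose. Blots were blocked in 5% non-fat milk for 2 h at room temperature, then incubated with primary antibodies in TBST overnight at 4 °C. ECL detection was used, with bands normalized to β-actin (mean ± SD, three experiments).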

A549 [2] = assay: Up regulation of p21 expression in human A549 cells at 3 to 12 uM after 24 hrs by Western blot analysis; assay type: functional, cell-based; method in brief: as §1
A549 [3] = assay: Induction of apoptosis in human A549 cells assessed as viable cells at 3 uM after 24 hrs by Annexin V-APC/7-AAD staining-based FACS analysis (reference value: 94.1%); assay type: functional; settings: A549, 24 h, read-out: Activity
A549 [4] = assay: Induction of apoptosis in human A549 cells assessed as necrotic cells at 12 uM after 24 hrs by Annexin V-APC/7-AAD staining-based FACS analysis (reference value: 0.032%); assay type: functional
A549 [5] = assay: Up regulation of p53 expression in human A549 cells at 3 to 12 uM after 24 hrs by Western blot analysis; assay type: functional, cell-based; method in brief: as §1
A549 [6] = assay: Cell cycle arrest in human A549 cells assessed as accumulation at S-phase at 12 uM after 24 hrs by propidium iodide staining-based FACS analysis (reference value: 17.8 %); assay type: functional
A549 [7] = assay: Cell cycle arrest in human A549 cells assessed as accumulation at S-phase at 6 uM after 24 hrs by propidium iodide staining-based FACS analysis (reference value: 17.8 %); assay type: functional
A549 [8] = assay: Induction of apoptosis in human A549 cells assessed as early apoptotic cells at 3 uM after 24 hrs by Annexin V-APC/7-AAD staining-based FACS analysis (reference value: 5.82%); assay type: functional
A549 [9] = assay: Cell cycle arrest in human A549 cells assessed as accumulation at S-phase at 3 uM after 24 hrs by propidium iodide staining-based FACS analysis (reference value: 17.8 %); assay type: functional
A549 [10] = assay: Down regulation of cyclin E expression in human A549 cells after 24 hrs by Western blot analysis; assay type: functional, cell-based; method in brief: as §1
HUVEC = assay: Antiproliferative activity against human HUVEC cells after 48 hrs by MTT assay; assay type: cell-based
HCT-116 = assay: Antiproliferative activity against human HCT116 cells after 48 hrs by MTT assay; assay type: functional, cell-based; settings: HCT-116, 48 h
HepG2 = assay: Antiproliferative activity against human HepG2 cells after 48 hrs by MTT assay; assay type: functional, cell-based; settings: HepG2, 48 h
L02 = assay: Antiproliferative activity against human L02 cells after 48 hrs by MTT assay; assay type: cell-based; settings: L02, 48 h
A549 [11] = assay: Induction of apoptosis in human A549 cells assessed as early apoptotic cells at 12 uM after 24 hrs by Annexin V-APC/7-AAD staining-based FACS analysis (reference value: 5.82%); assay type: functional
A549 [12] = assay: Induction of apoptosis in human A549 cells assessed as viable cells at 12 uM after 24 hrs by Annexin V-APC/7-AAD staining-based FACS analysis (reference value: 94.1%); assay type: functional; settings: A549, 24 h, read-out: Activity
A549 [13] = assay: Effect on CDK1 expression in human A549 cells at 3 to 12 uM after 24 hrs by Western blot analysis; assay type: functional, cell-based; method in brief: as §1
A549 [14] = assay: Antiproliferative activity against human A549 cells after 48 hrs by MTT assay; assay type: functional, cell-based; settings: A549, 48 h
A549 [15] = assay: Induction of apoptosis in human A549 cells assessed as necrotic cells at 6 uM after 24 hrs by Annexin V-APC/7-AAD staining-based FACS analysis (reference value: 0.032%); assay type: functional
A549 [16] = assay: Induction of apoptosis in human A549 cells assessed as increase in cleaved caspase-3 level at 3 to 12 uM after 24 hrs by Western blot analysis; assay type: functional, cell-based; method in brief: as §1
[17] = Drug uptake in mitochondria of human A549 cells at 2 to 8 uM after 30 mins by MitoTracker Red CMXRos dye-based confocal microscopic analysis; assay type: ADME, cell-based; settings: a549, 0.5 h
Method in brief: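 Live A549 cells were grown for 2 days in confocal dishes. They were then incubated with compound and MitoTracker Red CMXRos in culture medium for 30 min, and localization was imaged by laser-scanning confocal microscopy.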

A549 [18] = assay: Induction of apoptosis in human A549 cells assessed as late apoptotic cells at 3 uM after 24 hrs by Annexin V-APC/7-AAD staining-based FACS analysis (reference value: 0.01%); assay type: functional
A549 [19] = assay: Induction of reactive oxygen species generation in human A549 cells by MitoSOX Red dye-based FACS analysis; assay type: functional, cell-based
Method in brief: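 Treated A549 cells were stained with a kit dye that distinguishes ROS(−) and ROS(+) populations. Percentages of each population were measured by flow cytometry.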

A549 [20] = assay: Induction of apoptosis in human A549 cells assessed as late apoptotic cells at 12 uM after 24 hrs by Annexin V-APC/7-AAD staining-based FACS analysis (reference value: 0.01%); assay type: functional
MCF7 = assay: Antiproliferative activity against human MCF7 cells after 48 hrs by MTT assay; assay type: functional, cell-based; settings: MCF7, 48 h
A549 [21] = assay: Induction of apoptosis in human A549 cells assessed as increase in cleaved caspase-9 level at 3 to 12 uM after 24 hrs by Western blot analysis; assay type: functional, cell-based; method in brief: as §1
A549 [22] = assay: Induction of apoptosis in human A549 cells assessed as early apoptotic cells at 6 uM after 24 hrs by Annexin V-APC/7-AAD staining-based FACS analysis (reference value: 5.82%); assay type: functional
A549 [23] = assay: Induction of apoptosis in human A549 cells assessed as late apoptotic cells at 6 uM after 24 hrs by Annexin V-APC/7-AAD staining-based FACS analysis (reference value: 0.01%); assay type: functional
A549 [24] = assay: Down regulation of CDK2 expression in human A549 cells after 24 hrs by Western blot analysis; assay type: functional, cell-based; method in brief: as §1
A549 [25] = assay: Effect on cyclin D expression in human A549 cells at 3 to 12 uM after 24 hrs by Western blot analysis; assay type: functional, cell-based; method in brief: as §1
A549 [26] = assay: Effect on cyclin B expression in human A549 cells at 3 to 12 uM after 24 hrs by Western blot analysis; assay type: functional, cell-based; method in brief: as §1
A549 [27] = assay: Induction of apoptosis in human A549 cells assessed as necrotic cells at 3 uM after 24 hrs by Annexin V-APC/7-AAD staining-based FACS analysis (reference value: 0.032%); assay type: functional
A549 [28] = assay: Induction of apoptosis in human A549 cells assessed as viable cells at 6 uM after 24 hrs by Annexin V-APC/7-AAD staining-based FACS analysis (reference value: 94.1%); assay type: functional; settings: A549, 24 h, read-out: Activity

With `N#CC1=C(N)Oc2c(N)cc3nc4ccccc4nc3c2C12C(=O)N(Cc1cnnn1-c1cccc(C(F)(F)F)c1)c1ccccc12` (stereo not drawn) the Activity (A549 [1]) was “Dose-dependent effect”, the Activity (A549 [2]) was “Active” and the viability at 3 µM (A549 [3]) was 91%. The Activity (A549 [4]) was 3.21%, the Activity (A549 [5]) was “Active” and the Activity (A549 [6]) was 51.1%. For the same molecule, the Activity (A549 [7]) was 41.7%, the Activity (A549 [8]) was 8.89% and the Activity (A549 [9]) was 30.5%. For the same molecule, the Activity (A549 [10]) was “Dose-dependent effect”, the IC50 (HUVEC) was over 50 µM and the IC50 (HCT-116) was 18.9 µM. For the same molecule, the IC50 (HepG2) was 15.8 µM, the IC50 (L02) was 38.1 µM and the Activity (A549 [11]) was 38.5%. For the same molecule, the viability at 12 µM (A549 [12]) was 55.9%, the Activity (A549 [13]) was “inactive” and the IC50 (A549 [14]) was 5.4 µM. The Activity (A549 [15]) was 0.127%, the Activity (A549 [16]) was “Active” and the Drug uptake [17] was “Active”. For the same molecule, the Activity (A549 [18]) was 0.031%, the Activity (A549 [19]) was “Dose-dependent effect” and the Activity (A549 [20]) was 2.32%. For the same molecule, the IC50 (MCF7) was 31.6 µM, the Activity (A549 [21]) was “Active” and the Activity (A549 [22]) was 11.2%. For the same molecule, the Activity (A549 [23]) was 0.053%, the Activity (A549 [24]) was “Dose-dependent effect” and the Activity (A549 [25]) was “inactive”. The Activity (A549 [26]) was “inactive”, the Activity (A549 [27]) was 0.052% and the viability at 6 µM (A549 [28]) was 88.6%.
